SR-BI HDL uptake – mouse SR-BI HDL lipid transfer inhibition; ldlA[mSR-BI] CHO cells, DiI-HDL uptake fluorescence, 3 h; inhibition, % at 12.5 µM; 320,000 compounds, 0.96% hits;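 active means mean replicate inhibition of at least 70% and a set share of replicates each scoring 70 or more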;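 further: 0% = median of neutral control wells and 100% = median of positive control wells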
Target sequence (Q61009 whole entry, looked up): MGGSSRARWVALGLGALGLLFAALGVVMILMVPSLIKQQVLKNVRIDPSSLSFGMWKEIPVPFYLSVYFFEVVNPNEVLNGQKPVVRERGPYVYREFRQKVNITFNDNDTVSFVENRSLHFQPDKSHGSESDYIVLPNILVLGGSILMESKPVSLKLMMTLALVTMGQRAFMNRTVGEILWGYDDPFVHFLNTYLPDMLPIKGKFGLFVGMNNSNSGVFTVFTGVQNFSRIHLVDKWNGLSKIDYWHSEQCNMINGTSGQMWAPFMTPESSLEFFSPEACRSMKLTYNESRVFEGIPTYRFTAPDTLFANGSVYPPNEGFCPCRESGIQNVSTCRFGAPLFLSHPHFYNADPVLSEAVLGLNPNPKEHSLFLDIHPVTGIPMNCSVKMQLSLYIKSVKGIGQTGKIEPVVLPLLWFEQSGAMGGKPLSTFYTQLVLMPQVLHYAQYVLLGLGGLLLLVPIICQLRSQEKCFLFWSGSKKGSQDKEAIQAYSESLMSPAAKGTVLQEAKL
CR mimetic SO – yeast age-related superoxide inhibition as caloric restriction mimetic; superoxide response (% of plate mean), % at 10 µM; 330,000 compounds, 0.18% hits; S. cerevisiae aged cells, superoxide DHE fluorescence; hits give low values;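 active means superoxide response under a set limit, about three screen SD below normal, cut at about 65% in these data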;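 further: yeast aged for seven days with compound at 30 °C before DHE staining; 100% = average MFI of all compound-treated wells on the plate with controls excluded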
Lipid droplet – hepatic lipid droplet formation modulation. AML12 mouse hepatocytes, oleate lipid droplets, BODIPY imaging. inhibition, % at 6.5 µM. 240,000 compounds, 0.4% hits;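 active means lipid droplet intensity inhibited by at least 50%, with more than 500 cells counted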
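Test system: AML12 mouse liver cells; schedule: overnight exposure; technique: high-content imaging of BODIPY-stained droplets and DAPI nuclei; read-out: % inhibition of corrected integrated BODIPY droplet signal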
SMARCA2 act – increases SMARCA2 function in MMTV reporter cells; activation, % at 9.1 µM; MG213 cells, MMTV-luciferase reporter, dexamethasone, overnight; 370,000 compounds, 1% hits; in the data active means activation above about 7.8%;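 further: 0% = vehicle wells and 100% = reference activator wells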
SR-BI DiI-HDL act – activators of SR-BI mediated HDL lipid uptake; CHO ldlA[mSR-BI] cells, DiI-HDL uptake fluorescence, 3 h; 100 = double the neutral-control signal; 320,000 compounds, 0.096% hits; activation, % at 12.5 µM;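 active means mean replicate activation of at least 60% and every replicate at or above 60%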;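 further: 0% = median plate neutral-control signal and 100% = twice that signal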
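Test system: SR-BI-overexpressing, LDLR-lacking CHO cells. Measured by: DiI fluorescence, bottom read. Medium: Ham's F12 with 0.5% BSA, HEPES 25 mM, pH 7.4. Timing: 3 h uptake period with compound, 37 °C.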
AHR act – human AHR activation. AID 2796. 320,000 compounds, 2.5% hits. AHR-responsive luciferase reporter cells, luminescence. activation, % at 5 µM; in the data active means activation above about 47%;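 further: 0% = vehicle wells and 100% = reference agonist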
* hit, by the source's call; ? = inconclusive; . = not tested or not shown. Sampled rows, rich in hits. Any-hit rate of the full collection: about 4.3%.

SMILES	SR-BI HDL uptake	CR mimetic SO	Lipid droplet	SMARCA2 act	SR-BI DiI-HDL act	AHR act
c1ccc(COc2ccc(-c3sc(Nc4ccccc4)n[n+]3-c3ccccc3)cc2)cc1	.	95.0	-5.9	.	.	79.9*
CCn1c2ccccc2c2cc(NC(=O)CSc3nnc(-c4cccc(OC)c4)n3N)ccc21	48.3	105.1	-28.9	-3.7	-48.3	63.9*
O=C1C(Nc2ccccc2)=C(N2CCCCC2)C(=O)c2ccccc21	-14.0	131.0	.	-7.3	14.0	13.3
COc1ccc2c(c1)CNC2CS(=O)(=O)NCc1ccc(F)cc1 (configuration not stated)	.	.	.	-3.0	.	.
COc1ccccc1Nc1ncc(C(=O)Nc2ccc(OC)c(OC)c2)c2ccccc12	82.8*	100.0	-9.1	-1.7	-82.8	8.3
Cc1ccc(NC(=O)CN(C)S(=O)(=O)c2cccs2)cc1C	12.8	95.8	-3.2	3.1	-12.8	9.5
Cc1ccc(-c2nn(CCC(N)=O)c(=O)c3ccccc23)cc1	-3.2	117.6	2.1	.	3.2	-0.3
COc1ccc(C(=O)NC(=S)NCc2cccnc2)cc1Br	18.3	75.0	-12.7	-4.2	-18.3	50.8*
COc1ccc(NC(=O)c2sc3nc(C)cc(C)c3c2N)cc1	3.4	96.2	-8.0	5.5	-3.4	0.5
CCOC(=O)C1CCN(C(=O)Nc2ccc(Cl)cc2Cl)CC1	79.5*	100.0	6.3	2.1	-79.5	-2.6
CC(=O)Nc1nc2ncccn2c1-c1ccc(C)cc1	.	.	.	4.3	.	.
O=C(Nc1nccs1)C(Br)C(Br)c1ccccc1 (configuration not stated)	26.9	108.1	0.9	5.6	-26.9	51.5*
COc1cc(/C=N/Nc2nc3ccccc3[nH]2)ccc1O	25.2	97.8	1.5	1.1	-25.2	55.0*
COc1ccc(/C=N/NC(=O)c2cc3c(ccc4ccccc43)o2)c(OC)c1	82.3*	.	-1.9	4.0	-82.3	.
C#CCN1CC(N(C)CCOC(=O)c2ccc(F)cc2)CS1(=O)=O (configuration not stated)	.	.	.	4.9	.	.
CCCCNS(=O)(=O)/C=C/c1ccc(F)cc1CNC(=O)OC(C)(C)C	.	.	.	-3.0	.	.
Clc1ccccc1OCc1nc(-c2ccc(Br)o2)no1	14.7	101.5	.	1.4	-14.7	61.1*
COc1ccc(-c2nc3c(Br)c(N)c(Br)cc3o2)cc1	31.7	104.6	-5.9	.	-31.7	48.6*
COc1ccc(N(C(=O)c2ccco2)C(C(=O)NC2CCCC2)c2ccncc2)cc1 (configuration not stated)	-5.2	98.8	8.8	-2.2	5.2	1.3
C/C(=N\NC(=O)COc1ccccc1[N+](=O)[O-])c1cccc(NC(=O)c2ccncc2)c1	80.7*	103.3	12.4	-0.4	-80.7	16.1
CCN(CC)CCCNC(=O)CSc1nc2cccnc2n1C	.	.	.	-1.6	.	.
O=C(O)c1ccccc1-c1cc2ccccc2[nH]1	15.0	104.5	.	-3.4	-15.0	-0.6
O=C(CNc1cccc(C(F)(F)F)c1)N/N=C/c1cccc(Br)c1	-12.1	99.4	12.0	0.6	12.1	101.1*
COC(=O)Cc1nnn2c1[C@@H](C)[C@@H](c1ccccc1Br)OC[C@H](C)C2	.	.	.	3.5	.	.
O=C(Nc1nc2cc3c(cc2s1)OCCO3)c1ccncc1	30.2	79.0	-1.1	6.0	-30.2	7.0
SMILES	SR-BI HDL uptake	CR mimetic SO	Lipid droplet	SMARCA2 act	SR-BI DiI-HDL act	AHR act
COc1ccc(CNS(=O)(=O)CC2NCCc3ccccc32)cc1 (configuration not stated)	.	.	.	3.1	.	.
COc1ccc([C@H]2CC(=O)C=C(c3cccc4c3Oc3ccccc3S4)C2)cc1OC	80.2*	81.7	.	1.1	-80.2	9.7
COc1ccc(NC(=O)c2cc(-c3cc(OC)c(OC)c(OC)c3)nc3ccccc23)cc1OC	85.3*	121.3	-10.9	-1.6	-85.4	8.9
O=C(CCc1ccccc1)N[C@H]1[C@H](OCc2ccccc2)CCC[C@@]12C(=O)N(Cc1ccccc1)c1ccc(-c3ccccn3)cc12	.	.	.	1.1	.	.
OCc1cc(Br)ccc1OCc1nc2ccccc2s1	.	90.5	-7.1	.	.	48.0*
O=C(c1ccco1)N1CCN(c2ncnc3c2[nH]c2ccc(Cl)cc23)CC1	.	106.5	.	.	.	81.5*
Cc1cccc2sc(NC(=O)C3CSC4(C)CCC(=O)N34)nc12 (configuration not stated)	38.6	110.9	0.4	-2.6	-38.6	21.3
CN(C)[C@H]1CCN(c2ccc3c(c2)O[C@@H]2CCN(C2)S3(=O)=O)C1	.	.	.	-0.4	.	.
COc1cccc(NC(=O)Nc2nnc(-c3ccccc3SCc3ccccc3)s2)c1	47.3	95.6	2.3	1.4	-47.3	11.6
Cc1[nH]n(-c2ccccc2)c(=O)c1/C=N/Nc1nncc(-c2ccccc2)n1	91.2*	140.4	-138.0	-1.5	-91.2	53.0*
Cc1ccccc1C(=O)N=c1sccn1C	23.6	105.9	17.2	-1.0	-23.6	6.8
CCn1c(=O)c2ccccc2n(Cc2cccc([N+](=O)[O-])c2)c1=O	8.8	100.3	4.3	-1.9	-8.8	0.1
COC(=O)c1ccccc1S(=O)(=O)N(Cc1cc2cc3c(cc2[nH]c1=O)OCO3)C1CCCCC1	.	105.3	-12.3	.	.	62.7*
C[C@H](O)[C@@H]1C(=O)N2CCc3c([nH]c4c(-c5ccccc5)cccc34)[C@@H]2C[C@@H]1N(C)C(=O)/C=C/c1ccccc1	.	.	.	-2.0	.	.
CCOC(=O)CC[C@@]1(C(=O)OCC)C[C@@H](CC(=O)NCc2ccc(OC)c(OC)c2)C(=O)N2CCCC=C21	.	.	.	-3.1	.	.
O=C(N/N=C/c1ccccc1[N+](=O)[O-])c1ccc(COc2ccccc2-c2ccccc2)cc1	76.8*	88.1	-7.6	1.9	-76.8	15.2
Cc1ccsc1/C=N/n1c(-c2ccccn2)n[nH]c1=S	1.2	80.2	1.4	-2.5	-1.2	50.8*
CC(C)Cn1c(-c2cccs2)nc2nc3ccccc3nc21	-10.0	112.3	0.3	1.4	10.0	51.6*
COc1cccc2sc(Nc3nc(-c4ccncc4)cs3)nc12	79.9*	113.5	?	-1.4	-79.9	63.7*
NC(=S)N/N=C/c1c(O)ccc2ccccc12	.	98.6	-12.8	-5.8	.	4.3
COC(=O)C1CN(C(=O)c2cccc(OC(F)F)c2)c2ccccc2O1 (configuration not stated)	-9.0	103.6	-2.4	-3.6	9.0	49.2*
COC(=O)c1cn(-c2ccc3c(c2)[C@@]2(CC(=O)N(C)C2c2ccccc2)C(=O)N3CC(C)C)nn1 (some centres not stated)	.	.	.	0.0	.	.
Cc1cc(=O)[nH]c(NN=Cc2cc(Br)ccc2O)n1	96.8*	.	.	-4.8	-96.8	.
CCn1cc(CN2CCCC(C(=O)Nc3ccc(-c4nc5ccccc5[nH]4)cc3)C2)c(C)n1 (configuration not stated)	-0.6	105.4	5.0	1.8	0.6	0.3
